According to ChEMBL document CHEMBL4265995, “Chaetolines A and B, Pyrano[3,2- f]isoquinoline Alkaloids from Cultivation of Chaetomium sp. in the Presence of Autoclaved Pseudomonas aeruginosa” (2018):

What was measured:
Format in all cases: functional
Staphylococcus aureus [1] = experiment: Antibacterial activity against Staphylococcus aureus ATCC 29213 after 24 hrs by CLSI method; conditions: ATCC 29213, 24 h
How it was run: (§1)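 Broth microdilution in 96-well plates, using a medium of 1.75% w/v acid digest of casein and 0.15% w/v starch. Compounds came from a 10 mg/mL DMSO stock. Serial 2-fold dilutions started at 64 μg/mL, with DMSO diluted along with the compounds (0.64% final at the top concentration). Plates were incubated 24 h at 37 °C and read by visual inspection. Moxifloxacin and rifampicin were the positive controls.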

Acinetobacter baumannii [2] = experiment: Antibacterial activity against Acinetobacter baumannii BAA1605 after 24 hrs by CLSI method; conditions: BAA1605, 24 h; how it was run: as §1
Klebsiella pneumoniae = experiment: Antibacterial activity against Klebsiella pneumoniae ATCC 13883 after 24 hrs by CLSI method; conditions: ATCC 13883, 24 h; how it was run: as §1
Acinetobacter baumannii [3] = experiment: Antibacterial activity against Acinetobacter baumannii BAA747 after 24 hrs by CLSI method; conditions: BAA747, 24 h; how it was run: as §1
L5178Y = experiment: Cytotoxicity against mouse L5178Y cells by MTT assay
How it was run: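 MTT viability assay on L5178Y mouse lymphoma cells, compared with untreated controls. Negative controls were media containing 0.1% ethylene glycol monomethyl ether/DMSO. Three independent experiments, each in triplicate.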

Staphylococcus aureus [4] = experiment: Antibacterial activity against Staphylococcus aureus ATCC 700699 after 24 hrs by CLSI method; conditions: ATCC 700699, 24 h; how it was run: as §1
Escherichia coli = experiment: Antibacterial activity against Escherichia coli ATCC 25922 after 24 hrs by CLSI method; conditions: ATCC 25922, 24 h; how it was run: as §1
Pseudomonas aeruginosa = experiment: Antibacterial activity against Pseudomonas aeruginosa ATCC 27853 after 24 hrs by CLSI method; conditions: ATCC 27853, 24 h; how it was run: as §1

| Structure (SMILES) | MIC (Staphylococcus aureus [1]) | MIC (Acinetobacter baumannii [2]) | MIC (Klebsiella pneumoniae) | MIC (Acinetobacter baumannii [3]) | MIC (L5178Y) | MIC (Staphylococcus aureus [4]) | MIC (Escherichia coli) | MIC (Pseudomonas aeruginosa) |
| --- | --- | --- | --- | --- | --- | --- | --- | --- |
| Cc1c2c(c3cc(C)n([C@@H](CC(C)C)C(=O)O)c(=O)c3c1O)C[C@@H](C(C)(C)O)CO2 | > 100 µM | > 100 µM | > 100 µM | > 100 µM | > 20 µM | > 100 µM | > 100 µM | > 100 µM |
| CCC(C)[C@@H](C(=O)O)n1c(C)cc2c3c(c(C)c(O)c2c1=O)OC[C@H](C(C)(C)O)C3 (stereo partly specified) | > 100 µM | > 100 µM | > 100 µM | > 100 µM | > 20 µM | > 100 µM | > 100 µM | > 100 µM |
